Test results from the EternaBench riboswitch data.

Test system: MS2 coat protein
Assay: apparent Kd, MS2 coat protein; higher = weaker binding; RNA-MaP array; FMN 200 µM where present
How it was run: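 Designs were transcribed by stalled E. coli RNA polymerase on Illumina sequencing-chip clusters. They were titrated with SNAP-549-labelled MS2 coat protein from 0.7 or 1.5 nM, doubling to 3 µM, without and then with constant ligand. Buffer: 100 mM Tris-HCl pH 7.5, 80 mM KCl, 4 mM MgCl2, BSA, DTT, yeast tRNA, Tween-20. Green signal was normalised to red-channel RNA signal and control-cluster median Fmax. Apparent Kd is the median of filtered per-cluster binding-curve fits.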

[1] = designed as: OFF switch for flavin mononucleotide, no ligand
[2] = ligand present: flavin mononucleotide, designed as: OFF switch for flavin mononucleotide
[3] = designed as: ON switch for flavin mononucleotide, no ligand
[4] = ligand present: flavin mononucleotide, designed as: ON switch for flavin mononucleotide

| Sequence | apparent Kd [1] [nM] | apparent Kd [2] [nM] | apparent Kd [3] [nM] | apparent Kd [4] [nM] |
| --- | --- | --- | --- | --- |
| UUCUGGCUAGGAUAUACAGUGUCCACGAGUUAGUUGCCCUAACAUGAGGAUCACCCAUGUAGAAGGAGCGAGAA | 48.2 | 83.7 | – | – |
| AUGGUUGUCGUAGGAUAUGUAGGAUAUUCCUACAUGAGGAUCACCCAUGUUCGCAUGGAAGAAGGACGGAAGGACGAUGACCAU | – | – | 194 | 132 |
| UAAGUCGGAAGAUAAUAAUGAAUACAUGAGGAUCACCCAUGUAAGGAUAUGCAGUGGAAUACACUGCAGAAGGUACAUACCGAC | 16.1 | 21.4 | – | – |
| GUAUCUUAUGAGAAGGCGAUCAUGAAACAUGAUCGAGGAUAUCAUGAAAACAUGAGGAUCACCCAUGUAUGGGUAUUAUGGUAC | – | – | 63.5 | 43.7 |
| UAUAAUACAUAGGAUAUCGAAUAAAUCAUUUAACGAGAAGGAUGAACAUGAGGAUCACCCAUGUGGUAUCAUGG | 263 | 241 | – | – |
| UAUAUUAUUAUAGGAUAUGGAUACGAUGCGUAUCCAGAAGGGUGAUUAUAAUAUAAUCUAUACAUGAGGAUCACCCAUGUUUAU | – | – | 303 | 73.9 |
| ACCAAUGCAGGAUAUACAUGAGGAUCACCCAUGUAUAACCUACAUAGAUGAUCAUCAUGUAGAAGGGCAAUGGA | 13.1 | 12.1 | – | – |
| CAUUAAUAGUAGAAGGGUCAAGUUUUGGGUAGGGCAGGAUAUACGAACAAGAAACAUGAGGAUCACCCAUGUGUCCAUGUCAUG | 33.9 | 29.6 | – | – |
| AUGUUGAGCAGUGUAUUAAGAUCACAUGAGGAUCACCCAUGUAGAAGGUAUGAGCUGAUCGCUCAUAAGGAUAUACAUCACUGC | 69.9 | 119 | – | – |
| UGUAUUAACGGAGGAUAUCGAUAUCAAACAUGAGGAUCACCCAUGUUGAGGAUCACCCAUGUCCAUGAGAAGGCUGGCGUACUU | – | – | 20.8 | 20.6 |
| UUCAGCUCGUGAGGAUAUACAUGUGCUGGAAACAGCACUAUUAAGAUCACAUGAGGAUCACCCAUGUAGAAGGCACGAGCUGAG | 48 | 585 | – | – |
| CCUCUACAUGAGGAUCACCCAUGUGAGGAUAUCUCGGAGCAGCCACUUAAAGCACUCCAGAGAAGGCACGUGUA | 15.3 | 22.8 | – | – |
| AAAAGGCUAGGAUAUACAUGAGGAUCACCCAUGUGUACUGGACAUGCGGUAUGCGUAUGUAGAAGGAGUAUAAA | 14.4 | 21.6 | – | – |
| AUGAGGUUAGGAUAUACAUGAGGAUCACCCAUGUUGGAGAAGGAAAUGUAAGUAGCGAGUAGAAGGAACGGAGC | 47 | 43.4 | – | – |
| GGUUGACAAAGUCAACCAUAACGAACAUGAGGAUCACCCAUGUAGGAUAUGCUACUCAAAGAGUAGCAGAAGGACAUGUGCCUU | 35.7 | 293 | – | – |
| AUAUCAUACCAAGGAUAUUUAAGAUUUGUGUAGACAUGAGGAUCACCCAUGUGGCGUUAGUCACGGGAGAAGGUGGUAUGAUAU | – | – | 978 | 205 |
| UCGGCCGCCGUGAGGAUAUGCCCGCGCGCCCGCGGGCAGAAGGCACAUGAGGAUCACCCAUGUCCCGCGGCAUU | 16.2 | 35.1 | – | – |
| GUCAGCUCGUGAGGAUAUACAACACUGCUUCCGCAGUGUAUUAAGAUCACAUGAGGAUCACCCAUGUAGAAGGCACGAGCUGAU | 13.7 | 222 | – | – |
| CCAUUUCUGUAAGGAUAUAUAAACAUGACGAUACAUGAGGAUCACCCAUGUGUAGAAGGUACAAAUACAUAUAAUGCAAUGUUC | 14.8 | 13 | – | – |
| CGGUGACGUGUAGGAUAUGGCGCUGGGUUUUGCCCAGAAGGACAUGAGGAUCACCCAUGUGGUAGAGGGCUGGCGGCCGCCCGC | 29.4 | 29.2 | – | – |
| GUUUACGUGGAAGGAUAUACAUUUGACAUCCUGAUGCGCGCAAUACCCACAUGAGGAUCACCCAUGUAGAAGGUCUGCGAAAGA | 14.7 | 18.4 | – | – |
| GAGGAUAGAGGAUAUGCAUAGAUACGGAUUCGUGUAGUACUACAUGAGGAUCACCCAUGUAGAAGGCUGUCCUG | 14.3 | 22.1 | – | – |
| UGAUAGGACAGAGGAUAUACGGAUAGGAUCUACUAUCUUUCUCAAAUAACAUGAGGAUCACCCAUGUAGAAGGCUGUCCUAUCU | 23.2 | 119 | – | – |
| UGCCAGUUAGGAUAUGACUCGACAGACAUGAGGAUCACCCAUGUCCGAGUGUGUGUUUUUUCAGAAGGGACGGCCC | 25.1 | 30.4 | – | – |
| AAGAAACAUGAGGAUCACCCAUGUGAUAAUAUGGGAGGAUAUACAAAGACGAAAGUCGAAGUAGAAGGCCUAUGAA | – | – | 52.3 | 43.2 |
| UACAUUACUGAGAAGGGAUACAUAUAAUUUUAGUCAGGAUAUCGAUACAGUGCAGCAUGAGGACAUGAGGAUCACCCAUGUAUU | – | – | 24.4 | 19.5 |
| UUAGGUCGAAACAUGAGGAUCACCCAUGUGUUGUAAUUAACAUAGGAUAUGUUUAUACUUUUUGGGCAGAAGGAUGAUAUUGCU | – | – | 17.3 | 14 |
| GGAGCCGGUACUGAGGAUAUUCAUAUUAAAACAUGAGGAUCACCCAUGUAGGCCAGAAGGCCUUGGGAGAAGGCAGGCCAGCUCG | – | – | 378 | 31.4 |

| Sequence | apparent Kd [1] [nM] | apparent Kd [2] [nM] | apparent Kd [3] [nM] | apparent Kd [4] [nM] |
| --- | --- | --- | --- | --- |
| GGUAGGUUCACAGGAUAUGCUAUCCUUUGGGUAGCAGAAGGGUGAUAACAUGAGGAUCACCCAUGUCCUACCGGGCGUGAGCCC | – | – | 1120 | 113 |
| GGGCCGUAGUAGAAGGGAUAUACGUUAGGUAUAUCAGGAUAUACAUGAGGAUCACCCAUGUUCUAACAGUGAUAGUCCUCCCUU | 15.5 | 33.1 | – | – |
| GUUGGCGUAGAAGGAUAUUGGUGAUGCGUCUUGUACAUGAGGAUCACCCAUGUCACUCUGCACGCCGAGAAGGUCUGCAAAUGG | – | – | 110 | 87.6 |
| GUCACGUCAGGAUAUCUGAUGUCUAACUUCGGUUAGACAUCAGAGAAGGGACAUGAGGAUCACCCAUGUGACAG | 140 | 275 | – | – |
| AGCUGUGGCCGAGGAUAUCUACCUUCAAUAACCGAAAUAUAAUCGGACAUGAGGAUCACCCAUGUAGAGAAGGCGGUCUCAGCA | 14.8 | 96.2 | – | – |
| UGUGCAGAAGGAUAUGCGUAAGCUCGGUGACGAGCAGGUCUACAUGAGGAUCACCCAUGUAGAAGGUCUGUACU | 16.8 | 17.9 | – | – |
| GGGUACAUCGGAGGAUAUCAUAUAAAUACAUGAGGAUCACCCAUGUCGAUGGAGACAUCGGAGAUUGAGAAGGCCGAUGUACCG | – | – | 8.43 | 5.54 |
| UUAAUAAUACAAGGAUAUCUAUUGUUCUUUCGACAUACAUGAGGAUCACCCAUGUUAAUAUAUAUAGAGAAGGUGUAUUUUCAG | – | – | 28 | 24.5 |
| CCGACCUUGGCAGGAUAUAGACUCGAAGUUGAUCCCGCCGAUGGAGACAUGAGGAUCACCCAUGUCUAGAAGGGCCAGUCGAAA | 14.3 | 46.1 | – | – |
| CGCUACUACCAGAAGGACAUGAGGAUCACCCAUGUAGGAUAUGGGUUACAAGUACCAGUGUAAAGAAACUACGCUACGUUUGCG | – | – | 47.2 | 7.79 |
| GUAUCUUACCAAGGAUAUUUAAGAUUAGUGUAGACAUGAGGAUCACCCAUGUGGCCUUAGUCACGGGAGAAGGUGGUUUGAUAC | – | – | 312 | 70.9 |
| CCGGAAAUAGAGGAUAUAGGAGUCGAUAGACUCCUAGAAGGCUAUACAUGAGGAUCACCCAUGUGUCCUACCGG | 17.4 | 39.6 | – | – |
| UACAAUCUAUCUGAGGAUAUCAUGAAAAAAACAUGAGGAUCACCCAUGUGCAGGAAAACUGCAUAUGAGAAGGCAGAUAGAUUGC | – | – | 671 | 29.3 |
| GAAUUAUUACAGAAGGUGUUUUACAUGAGGAUCACCCAUGUUUUAUUGUUUAAAUUUGUUAUUUACAAGGAUAUGUUCUAUUCU | – | – | 27 | 21.9 |
| GCCUUAUCUGUCAGGAUAUACAAUAAAAUAAUUUUGUAGAAGGGACAUGAGGAUCACCCAUGUACAUUACAUUG | 58.3 | 257 | – | – |
| CUAUGUUAGCAGGAUAUGCCAUUAUUCUUUUUCGCAGAAGGGCUUACAUGAGGAUCACCCAUGUUACAUUUCUU | 15 | 36.5 | – | – |
| CUGUGAUGGAUCCAGAAUUACAACAUGAGGAUCACCCAUGUGCAGGAUAUCGGGUUGAUAGGCGCCGAGAAGGGUAUGAUCACG | 164 | 140 | – | – |
| UUAUAUAGAGUGAGGAUAUGCUGGUCCUUGGAUCAGCAGAAGGCACAUGAGGAUCACCCAUGUAAUAUAAUAUU | 22.4 | 42 | – | – |
| UUUAAGUCAGGAUAUCGUUAAUUUAAUUGUUUGUUUUAGUUCGAGAAGGGACAUGAGGAUCACCCAUGUAAUUU | 34.3 | 38.9 | – | – |
| AAUAACAGAGGAUAUACUAUUUUAUGUGUUUAUUGUUUUAAACAUGAGGAUCACCCAUGUAGAAGGCUGAUUGA | 77.3 | 114 | – | – |
| CCACAUGAGGAUCACCCAUGUGACUUCUGUGGCCCGGUGUUGCAGGAUAUCGCAAGGUUAGUUGACGAGAAGGGCGACGGUGGU | 31.1 | 102 | – | – |
| GGAUAGGACAGAGGAUAUACGUGCUAGAGGUACUAGCAAAAUUUCCUCACAUGAGGAUCACCCAUGUAGAAGGCUGUCCUAUCG | 17 | 461 | – | – |
| GUAUAUCACUAAGGAUAUCUGUAAUAUGUUGAAACAUGAGGAUCACCCAUGUUCAUGUAUUUAUAGGAGAAGGUAGAGAUAUAC | – | – | 4.34 | 4.15 |
| ACCGUUGAAGCAGGAUAUUAUAGCGCCAGCGUAUAAGAAGGGCUUCAACAUGAGGAUCACCCAUGUUGGAGUACCUCAAAAGUG | 5.53 | 23.7 | – | – |
| GUCAGCUCGUGAGGAUAUACAUGUGCUGGAAACAGCACUAUUGUGUUCACAUGAGGAUCACCCAUGUAGAAGGCACGAGCUGAU | 18.2 | 85.6 | – | – |
| AGGUACCAUGUUAGGAUAUCACUGACUAACGUCGCUGAGAAGGAACAUGAGGAUCACCCAUGUGCCGGGCUCUU | 20.9 | 50.8 | – | – |
| AAUUGAAACGUAGGAUAUCGCAAAGAUCUAGAACGAGAAGGACGUACAUGAGGAUCACCCAUGUUAAAUGGUGAAGAUUAGAUG | 768 | 916 | – | – |
